According to ChEMBL document CHEMBL4513216, “Probing the Open Global Health Chemical Diversity Library for Multistage-Active Starting Points for Next-Generation Antimalarials” (ACS Infect Dis, 2020):

Experiment: Toxicity liver stage against HepG2, at 10uM
Assay type: cell-based
Design: test concentration 10 uM, cell line HepG2-A16-CD81EGFP
Conditions: human, HepG2-A16-CD81EGFP cells; read-out: INHIBITION
Procedure, shortened: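 Uninfected HepG2-A16-CD81EGFP cells, 3 × 10^3 per well, 1536-well, plated on prespotted compound at 10 μM final, parasite-free screening media added to match infected plates; puromycin 10 μM positive, DMSO 0.5% negative; run in parallel with 48 h PbLuc assay at 37 °C, 5% CO2; viability by CellTiter-Glo luminescence, normalized to controls.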

CCS(=O)(=O)NC[C@]12COC[C@H]1CN(Cc1ccsc1)C2
cytotoxicity at 10 µM: 6.37%

COCCN(Cc1ccoc1)S(=O)(=O)c1ccc(F)c(C)c1
cytotoxicity at 10 µM: -7.15%

CNC(=O)[C@@H]1C[C@@H](NC(=O)CCCc2cccs2)CN1C1CCOCC1
cytotoxicity at 10 µM: -0.828%

CC(C)N(C)Cc1nnc2n1CCN(S(=O)(=O)C1CC1)CC2
cytotoxicity at 10 µM: -1.13%

Cc1nc(CN2CC3(CCN(c4cnccn4)C3)CC2=O)cs1 (stereo unspecified)
cytotoxicity at 10 µM: 1.36%

O=C1CC(c2ccc(C(=O)O)cc2)c2c(sc3c2CCCC3)N1 (stereo unspecified)
cytotoxicity at 10 µM: -5.14%

c1cc(CNCc2cccc3c2OCCO3)cc(Cn2cncn2)c1
cytotoxicity at 10 µM: -1.54%

CC(C)Cc1noc(C2CCCN(C(=O)CCc3cnn(C)c3)C2)n1 (stereo unspecified)
cytotoxicity at 10 µM: 0.297%

OCC1COCCN(c2ncccc2C(F)(F)F)C1 (stereo unspecified)
cytotoxicity at 10 µM: -9.34%

COCCCn1ccc(NCc2cnc(C(C)(C)C)s2)n1
cytotoxicity at 10 µM: 5.91%

CN1CC[C@H]2[C@H](C[C@@H](CN3CCCC3)N2c2nccs2)C1
cytotoxicity at 10 µM: 3.59%

CC(C)n1cc(CN2CCCN(C(=O)CC3CCCCC3)CC2)cn1
cytotoxicity at 10 µM: -10.8%

COc1ncccc1CNC(=O)c1cnccn1
cytotoxicity at 10 µM: -8.77%

COCC1CC2(CCN(c3ccc(C)nn3)CC2)CN1C(C)C (stereo unspecified)
cytotoxicity at 10 µM: -112%

Cc1cc(C)nc(N2CCC(c3cccc(CCC(=O)O)n3)CC2)n1
cytotoxicity at 10 µM: 0.343%

O=C(c1cscn1)N1CCC(Cn2cc(-c3ccsc3)nn2)CC1
cytotoxicity at 10 µM: 0.259%

CC(C)c1noc(C(C)N2CCN(Cc3nc4ccccc4[nH]3)CC2)n1 (stereo unspecified)
cytotoxicity at 10 µM: -2.16%

Cc1ccc(CN2CC[C@H]3C(=O)N(c4cccnc4)CCO[C@H]3C2)o1
cytotoxicity at 10 µM: 7.8%

CCN1CCN(Cc2c(C3CCCC3)[nH]c3ncccc23)CC1
cytotoxicity at 10 µM: 13.1%

C[C@@H]1CN(C2Cc3ccccc3C2)CC[C@@]1(O)C1CCOCC1
cytotoxicity at 10 µM: -4.04%

COCC(=O)N1CCN(S(=O)(=O)c2cccs2)[C@H]2CS(=O)(=O)C[C@H]21
cytotoxicity at 10 µM: 1.44%

COCCNC(=O)[C@H]1CN(Cc2nccs2)C[C@H]2OCC[C@@H]12
cytotoxicity at 10 µM: -11.6%

Cc1nn(C)c(N(C)C)c1CNC(C)COc1cccc(F)c1 (stereo unspecified)
cytotoxicity at 10 µM: -4.96%

COCCN1CCC(c2cncc(-c3cccc(Cl)c3)n2)CC1
cytotoxicity at 10 µM: -29.9%

CN(Cc1noc2c1CCCC2)C(=O)Cn1c(=O)cnc2ccccc21
cytotoxicity at 10 µM: -38.9%

O=C(C1CCOC1)N1CC2(CCN(c3ccccc3)C2)C1 (stereo unspecified)
cytotoxicity at 10 µM: 9.88%

CC(c1ccco1)N(C(=O)c1cccc(C#N)c1)C1CC1 (stereo unspecified)
cytotoxicity at 10 µM: 1.18%

CC(C)c1nc(CN(C)C(=O)c2ccc3c(c2)OCC(=O)N3)cs1
cytotoxicity at 10 µM: -4.15%

CC(Nc1cccc(CN2CCOC2=O)c1)C(=O)Nc1ccccc1F (stereo unspecified)
cytotoxicity at 10 µM: -5.25%

CC(C)(C)c1cnc(CN2CCC(NC(=O)CC3CCCC3)CC2)o1
cytotoxicity at 10 µM: -15.5%

Cc1noc(C)c1CC(=O)N1CCCC(Cn2ccnc2C)C1 (stereo unspecified)
cytotoxicity at 10 µM: -3.6%

Cc1ccnc(Cn2cc(-c3cccc(C(C)N(C)C)c3)nn2)c1 (stereo unspecified)
cytotoxicity at 10 µM: 1.74%

CCC1CN(CC(=O)N2CCCC2)CCN1CCOC (stereo unspecified)
cytotoxicity at 10 µM: -4.22%

CCc1c(C)nc2cc(C3CCN(Cc4ccc(F)cc4)C3)nn2c1O (stereo unspecified)
cytotoxicity at 10 µM: -18.6%

O=c1[nH]cnc2[nH]c(N3CCCCC3)nc12
cytotoxicity at 10 µM: 3.03%

COc1ccc(NC(=O)C2CCOC2)c(N2CCN(C(C)=O)CC2)n1 (stereo unspecified)
cytotoxicity at 10 µM: -12.2%

CC(c1nc(C(C)(C)C)no1)N1CCN(Cc2ccc(C#N)cc2)CC1 (stereo unspecified)
cytotoxicity at 10 µM: -5.38%

O=C(NC1CC1)NC(c1cc(F)ccc1F)C1CC1 (stereo unspecified)
cytotoxicity at 10 µM: -12.8%

CC(C)c1ncncc1C(=O)N1CCN(Cc2ccccn2)CC1
cytotoxicity at 10 µM: -2.87%

O=C(c1cc(-c2cccs2)nc2ccccc12)N1CCN(CCO)CC1
cytotoxicity at 10 µM: -53.2%

Cc1cc(C[S+]([O-])Cc2ccccc2C)no1 (stereo unspecified)
cytotoxicity at 10 µM: 9.13%

CCCc1n[nH]c(C2CN(CCNS(=O)(=O)CC)CCO2)n1 (stereo unspecified)
cytotoxicity at 10 µM: 2.43%

COc1ccc(OC)c(NC(=O)NCC(O)c2ccc(F)c(F)c2)c1 (stereo unspecified)
cytotoxicity at 10 µM: 0.746%

CN1CCN(CC2CC2)C(=O)C12CCN(C(=O)c1cnccn1)CC2
cytotoxicity at 10 µM: 7.95%

Cc1nn(C)cc1-c1cc(C(F)(F)F)nn1CCC#N
cytotoxicity at 10 µM: 3.65%

Cc1cccc2[nH]c(-c3cn(C4CCNCC4)nn3)nc12
cytotoxicity at 10 µM: -6.47%

Cc1ccc(S(=O)(=O)NC[C@H]2OC[C@@H](NCc3cccs3)[C@@H]2O)cc1
cytotoxicity at 10 µM: -3.24%

CN(Cc1csc(-c2ccccc2)n1)C(=O)CCn1ccccc1=O
cytotoxicity at 10 µM: -2.84%

Cn1ccc(-c2cc(C(=O)N3CCOCC3)c3ccccn23)n1
cytotoxicity at 10 µM: 7.9%

CCn1ncc2c(C(F)F)cc(-c3ccn(C)n3)nc21
cytotoxicity at 10 µM: -1.21%

CC1c2ncc(COCC3CC3)n2CCN1C(=O)c1ccnn1C (stereo unspecified)
cytotoxicity at 10 µM: 4.68%

CC1=NN(c2ccc(C(=O)N3CCCC(n4ccnc4)C3)cc2)CC1 (stereo unspecified)
cytotoxicity at 10 µM: -15.6%

COc1ccccc1CNC(=O)C(C)N1CC(n2cc(C)cn2)C1 (stereo unspecified)
cytotoxicity at 10 µM: 6.15%

Cc1ccc(NCC2(O)CCNCC2)cc1C
cytotoxicity at 10 µM: 2.27%

Cc1ccc(C)c(OC2CCN(C(=O)c3ccc(C)[nH]c3=O)CC2)c1
cytotoxicity at 10 µM: 2.87%

O=C(CC1CC1)N1C[C@H]2CCN[C@H]2C1
cytotoxicity at 10 µM: 5.75%

Cc1c[nH]c(CN(C)C(=O)C2CC(=O)N(Cc3ccncc3)C2)n1 (stereo unspecified)
cytotoxicity at 10 µM: 16.7%

Cc1cc(C)n(-c2cncc(NCCNC(=O)c3cccnc3)n2)n1
cytotoxicity at 10 µM: 7.45%

Cc1cc2cc(C(=O)N[C@@H]3CC[C@@H](N4CCOCC4)[C@@H]3O)ccc2o1
cytotoxicity at 10 µM: -1.85%

Fc1ccc(CN2CCC(c3noc(-c4cnccn4)n3)CC2)cc1F
cytotoxicity at 10 µM: 2.35%

O=C1COc2c(cccc2C(=O)N2CCCC2Cn2cccn2)N1 (stereo unspecified)
cytotoxicity at 10 µM: -4.47%

CC(Cn1ccnc1)NC(=O)NCCN1CCc2ccccc2C1 (stereo unspecified)
cytotoxicity at 10 µM: 7.65%

Cc1cccc(S(=O)(=O)N2CC[C@H]3[C@H]2CCN3c2ncccn2)c1
cytotoxicity at 10 µM: 0.995%

O=C(CN1CC(c2nc(C3CC3)no2)C1)NCC1CCCO1 (stereo unspecified)
cytotoxicity at 10 µM: -6.66%

CC(NC(=O)Nc1ccc(N2CCCC2)nc1)c1nncn1C (stereo unspecified)
cytotoxicity at 10 µM: -12.6%

O=C1CN(CC2CC2)Cc2nc(NCCc3ccccn3)sc21
cytotoxicity at 10 µM: -12.3%
